Key:
Zea mays [1] = assay: Reduction in root tips in Zea mays (maize) seedlings at 100 ug/L; format: functional, organism-based
In short: (§1)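 Maize seedlings were grown in a chamber (12 h light, 10,000 lx, 25/20 °C, 60% RH) for five days under graded levels of S-(+)-, R-(-)- or racemic IM. Root diameter, volume, surface area and tip number were measured per plant with an automatic root scanner. Values are means ± SD of three replicates of 10 randomly selected seedlings each.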

Zea mays [2] = assay: Reduction in root tips in Zea mays (maize) seedlings at 100 to 800 ug/L; format: functional, organism-based; in short: as §1
Zea mays [3] = assay: Effect on root surface area in Zea mays (maize) seedlings at 100 to 800 ug/L; format: functional, organism-based; in short: as §1
Zea mays [4] = assay: Effect on root volume in Zea mays (maize) seedlings at 100 to 800 ug/L; format: functional, organism-based; in short: as §1
Zea mays [5] = assay: Increase in root diameter in Zea mays (maize) seedlings at 100 to 800 ug/L; format: functional, organism-based; in short: as §1
Zea mays [6] = assay: Phytotoxicity in Zea mays assessed (maize) as total root length measured per plant at 400 ug/L measured 5 days post compound treatment (reference value: 12.32 +/- 1.46 cm); format: functional
Zea mays [7] = assay: Phytotoxicity in Zea mays assessed (maize) as total root length measured per plant at 800 ug/L measured 5 days post compound treatment (reference value: 12.32 +/- 1.46 cm); format: functional
Zea mays [8] = assay: Phytotoxicity in Zea mays assessed (maize) as total root length measured per plant at 200 ug/L measured 5 days post compound treatment (reference value: 12.32 +/- 1.46 cm); format: functional
Zea mays [9] = assay: Phytotoxicity in Zea mays (maize) assessed as shoot height at 800 ug/L measured 5 days post compound treatment (reference value: 6.89 +/- 0.30 cm); format: functional
Zea mays [10] = assay: Phytotoxicity in Zea mays (maize) assessed as total root length measured per plant at 100 ug/L measured 5 days post compound treatment (reference value: 12.32 +/- 1.46 cm); format: functional
Zea mays [11] = assay: Phytotoxicity in Zea mays (maize) assessed as shoot height at 200 ug/L measured 5 days post compound treatment (reference value: 6.89 +/- 0.30 cm); format: functional
Zea mays [12] = assay: Phytotoxicity in Zea mays (maize) assessed as shoot height at 400 ug/L measured 5 days post compound treatment (reference value: 6.89 +/- 0.30 cm); format: functional
Zea mays [13] = assay: Phytotoxicity in Zea mays (maize) assessed as shoot height at 100 ug/L measured 5 days post compound treatment (reference value: 6.89 +/- 0.30 cm); format: functional
Zea mays [14] = assay: Phytotoxicity in Zea mays (maize) assessed as root dry weight assessed per 10 plants at 800 ug/L measured 5 days post compound treatment (reference value: 42.8 +/- 0.7 mg); format: functional
Zea mays [15] = assay: Phytotoxicity in Zea mays (maize) assessed as root dry weight assessed per 10 plants at 200 ug/L measured 5 days post compound treatment (reference value: 42.8 +/- 0.7 mg); format: functional
Zea mays [16] = assay: Phytotoxicity in Zea mays (maize) assessed as root dry weight assessed per 10 plants at 400 ug/L measured 5 days post compound treatment (reference value: 42.8 +/- 0.7 mg); format: functional
Zea mays [17] = assay: Phytotoxicity in Zea mays (maize) assessed as root dry weight assessed per 10 plants at 100 ug/L measured 5 days post compound treatment (reference value: 42.8 +/- 0.7 mg); format: functional
Zea mays [18] = assay: Phytotoxicity in Zea mays (maize) assessed as shoot dry weight assessed per 10 plants at 400 ug/L measured 5 days post compound treatment (reference value: 101.2 +/- 4.5 mg); format: functional
Zea mays [19] = assay: Phytotoxicity in Zea mays (maize) assessed as shoot dry weight assessed per 10 plants at 800 ug/L measured 5 days post compound treatment (reference value: 101.2 +/- 4.5 mg); format: functional
Zea mays [20] = assay: Effect on cell organelles in root tip statocytes in Zea mays (maize) seedlings at 400 ug/L measured 48 hr post dose by transmission electron microscopy; format: functional, organism-based
In short: (§2)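 Maize seeds surface-sterilized in 10% NaOCl for 10 min, soaked 12 h, germinated on moist gauze. Root-tip sections of 1-3 mm were fixed in 4% glutaraldehyde, postfixed in OsO4 and embedded in Spurr's resin. 80 nm sections were viewed by TEM at 60 kV.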

Zea mays [21] = assay: Induction of ultrastructure damage of root tip statocytes in Zea mays (maize) seedlings assessed as reduction in starch grain size at 400 ug/L measured 48 hr post dose by transmission electron microscopy; format: functional, organism-based; in short: as §2
Zea mays [22] = assay: Induction of ultrastructure damage of root tip statocytes in Zea mays (maize) seedlings at 400 ug/L measured 48 hr post dose by transmission electron microscopy; format: functional, organism-based; in short: as §2
Zea mays [23] = assay: Reduction of root hair growth in Zea mays (maize) seedlings at 400 ug/L measured 48 hr post dose by microscopy; format: functional, organism-based
In short: (§3)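 Maize seedlings with primary roots about 2 mm long were moved to 0 or 400 µg L-1 S-(+)-, R-(-)- or racemic IM solution. After 48 h, root tips (border cells) and the densest root-hair zone were examined and photographed under a light microscope. Growth chamber: 12 h light, 25/20 °C, 60% RH.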

Zea mays [24] = assay: Phytotoxicity in Zea mays (maize) assessed as shoot dry weight assessed per 10 plants at 200 ug/L measured 5 days post compound treatment (reference value: 101.2 +/- 4.5 mg); format: functional
Zea mays [25] = assay: Phytotoxicity in Zea mays (maize) assessed as shoot dry weight assessed per 10 plants at 100 ug/L measured 5 days post compound treatment (reference value: 101.2 +/- 4.5 mg); format: functional
Zea mays [26] = assay: Induction of ultrastructure damage of root tip statocytes in Zea mays (maize) seedlings assessed as induction of cell wall thickening at 400 ug/L measured 48 hr post dose by transmission electron microscopy; format: functional, organism-based; in short: as §2
Zea mays [27] = assay: Induction of ultrastructure damage of root tip statocytes in Zea mays seedlings (maize) assessed as dictyosomers swelling at 400 ug/L measured 48 hr post dose by transmission electron microscopy; format: functional, organism-based; in short: as §2
Zea mays [28] = assay: Induction of ultrastructure damage of root tip statocytes in Zea mays (maize) seedlings assessed as destruction of mitochondria envelope membranes at 400 ug/L measured 48 hr post dose by transmission electron microscopy; format: functional, organism-based; in short: as §2
Zea mays [29] = assay: Induction of ultrastructure damage of root tip statocytes in Zea mays (maize) seedlings assessed as reduction in organelle size at 400 ug/L measured 48 hr post dose by transmission electron microscopy; format: functional, organism-based; in short: as §2
Zea mays [30] = assay: Reduction of sloughing of border cells from root tips in Zea mays (maize) seedlings at 400 ug/L measured 48 hr post dose by microscopy; format: functional, organism-based; in short: as §3

SMILES	Activity (Zea mays [2])	Activity (Zea mays [3])	Activity (Zea mays [4])	Activity (Zea mays [5])	Activity (Zea mays [6]) [cm]	Activity (Zea mays [7]) [cm]	Activity (Zea mays [8]) [cm]	Activity (Zea mays [9]) [cm]	Activity (Zea mays [10]) [cm]	Activity (Zea mays [11]) [cm]	Activity (Zea mays [12]) [cm]	Activity (Zea mays [13]) [cm]	Activity (Zea mays [14]) [mg]	Activity (Zea mays [15]) [mg]	Activity (Zea mays [16]) [mg]	Activity (Zea mays [17]) [mg]	Activity (Zea mays [18]) [mg]	Activity (Zea mays [19]) [mg]	Activity (Zea mays [23])	Activity (Zea mays [24]) [mg]	further results
CCc1cnc(C2=N[C@@](C)(C(C)C)C(=O)N2)c(C(=O)O)c1 [S-(+)-IMAZETHAPYR]	Toxic	Toxic	Toxic	Non-toxic	7.2	6.1	8.9	5.1	9.4	6.3	5.7	6.5	29.6	35.1	30.3	36.6	85.4	75.6	Non-toxic	101.3	Activity (Zea mays [1]): Non-toxic; Activity (Zea mays [20]): Non-toxic; Activity (Zea mays [21]): Non-toxic; Activity (Zea mays [22]): Non-toxic; Activity (Zea mays [25]): 100 mg
CCc1cnc(C2=N[C@](C)(C(C)C)C(=O)N2)c(C(=O)O)c1 [R-(-)-IMAZETHAPYR]	Toxic	Toxic	Toxic	Toxic	4.9	4.8	6.4	3.4	7.7	5.9	3.9	6.2	25.2	30.5	25.7	33.8	61.4	57.1	Toxic	91.9	Activity (Zea mays [1]): Toxic; Activity (Zea mays [26]): Toxic; Activity (Zea mays [27]): Toxic; Activity (Zea mays [28]): Toxic; Activity (Zea mays [29]): Toxic; Activity (Zea mays [21]): Toxic; Activity (Zea mays [22]): Toxic; Activity (Zea mays [30]): Toxic; Activity (Zea mays [25]): 90.3 mg
CCc1cnc(C2=NC(C)(C(C)C)C(=O)N2)c(C(=O)O)c1 (racemic) [IMAZETHAPYR]	Toxic	Toxic	Toxic	Toxic	5.5	5.2	7.4	4	8.1	6.2	4.6	6.3	29	34.6	26.4	36.1	83.3	73.4	Non-toxic	107.8	Activity (Zea mays [25]): 92.4 mg

Reference: ChEMBL document CHEMBL3046020, “Enantioselectivity in the phytotoxicity of herbicide imazethapyr” (2009)
